# Shown are actives, neighbours in structure and some others; about 2.3% of the full set was active somewhere.
# TAAR1 ag: human TAAR1 agonists, primary screen, Fluo-8 calcium fluorescence, CHO RD-HGA16 cells; vehicle wells 0%, saturating PEA agonist 100%; activation, % at 3 µM; hit rate 0.99% among 360,000;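 active means activation above the mean activation of all test compounds in the run plus 3 SD, cut at about 38% in these data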
#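 Repeats: no replicates (n 1) | Material: CHO-derived RD-HGA16 cells with stable Gα16 and human TAAR1 | Technique: Kinetic Fluo-8 calcium fluorescence | Schedule: 17-24 h seeding, 75 min 37 °C dye, 30 min RT | Evaluation: % activation from peak over basal fluorescence ratio, DMSO-to-PEA scaled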
# OXTR potentiate: human OXTR potentiators, primary screen, fluorescence, CHO-OTR cells, Fluo-8 calcium. Oxytocin receptor (Homo sapiens), P30559. Fluo-8 calcium fluorescence, potentiator mode; 0% = oxytocin EC15, 100% = EC100. activation, % at 3 µM. hit rate 0.061% among 320,000. AID 2445, 2010;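 active means activation above that plate's cutoff, the mean activation of tested compounds plus 3 SD, cut at about 6.6% in these data, passing the limit was not always enough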
# Target sequence (P30559 whole entry, looked up): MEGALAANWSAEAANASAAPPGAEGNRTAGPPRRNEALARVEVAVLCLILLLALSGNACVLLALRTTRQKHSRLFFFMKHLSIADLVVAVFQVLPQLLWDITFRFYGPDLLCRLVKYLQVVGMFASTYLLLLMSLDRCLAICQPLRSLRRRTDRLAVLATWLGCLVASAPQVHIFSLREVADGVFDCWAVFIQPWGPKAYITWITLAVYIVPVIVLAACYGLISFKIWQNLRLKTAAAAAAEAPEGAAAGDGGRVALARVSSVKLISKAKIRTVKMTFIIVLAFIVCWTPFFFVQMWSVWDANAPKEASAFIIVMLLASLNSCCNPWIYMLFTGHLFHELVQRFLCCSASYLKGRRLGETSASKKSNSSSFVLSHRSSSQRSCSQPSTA
#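 System: human OTR in CHO cells; Also added: sub-maximal oxytocin, roughly EC15; Timing: compound 6 min at room temperature before oxytocin, 100 s read; Technique: Fluo-8 intracellular calcium fluorescence, ex 470-495, em 515-575 nm; Controls: oxytocin EC15 low and EC100 high; Replication: singlicate.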
# OXTR agonist: human OXTR agonists, primary screen, fluorescence, CHO-OTR cells, Fluo-8 calcium; Oxytocin receptor (Homo sapiens), P30559; Fluo-8 calcium fluorescence; normalized: DMSO 0%, oxytocin 100%; activation, % at 3 µM; hit rate 0.32% among 320,000; AID 2435, 2010;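 active means activation above the mean of all tested compounds plus 3 SD, cutoff set per screening run, cut at about 20% in these data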;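 further: peak over basal fluorescence ratio from a 100 s FLIPR kinetic read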
# V1aR counter: agonists of human V1a receptor, primary screen, counter-screen for OXTR agonist project, fluorescence, CHO-V1R cells; Fluo-8 calcium fluorescence, agonist mode; 0% DMSO, 100% 3 nM vasopressin; activation, % at 3 µM; hit rate 0.25% among 320,000; Vasopressin V1a receptor (Homo sapiens), P37288;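 active means activation above the mean activation of all tested compounds plus 3 SD, per screening run, cut at about 20% in these data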;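 further: signal is peak over basal fluorescence ratio across a 100 second FLIPR read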
# TAAR1 antagonist: human TAAR1 antagonists, primary screen, Fluo-8 calcium fluorescence, CHO RD-HGA16 cells; Trace amine-associated receptor 1 (Homo sapiens), Q96RJ0; antagonist; inhibition, % at 3 µM; hit rate 1.5% among 360,000; AID 624466, 2012;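 active means inhibition above a per-plate cutoff, the mean inhibition of test compounds on that plate plus 3 SD, cut at about 49% in these data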
#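 Test system: CHO RD-HGA16 cells bearing hTAAR1 | Reagent: β-PEA, EC80 | Compound dosing: 3 µM, single point | Schedule: Dye loading 75 min at 37 °C, then 30 min room temperature | Signal: Calcium fluorescence with Fluo-8 | Evaluation: Percent inhibition of PEA-evoked calcium signal, max/basal emission ratio | Control set: DMSO-only wells and EC80 β-PEA-stimulated wells | Repeats: Singlicate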
# Hits are given with their value; . = inactive; / = no result shown.
SMILES,TAAR1 ag,OXTR potentiate,OXTR agonist,V1aR counter,TAAR1 antagonist
CC(=O)c1cccc(NC(=O)COC(=O)COc2c(Cl)cc(Cl)c3ccc(C)nc23)c1,.,.,.,.,.
CC1CCCC(C)N1C(=O)COC(=O)c1cc(=O)[nH]c2ccccc12 (stereo not drawn),.,.,.,.,.
CCn1c(SCc2ccc(C(=O)Nc3cc(C)cc(C)c3)cc2)nnc1-c1ccncc1,.,.,.,.,59
CCN1C(=O)[C@H]2[C@@H](c3ccc(OC)cc3)N3C(=O)CN(CC4CC4)C(=O)[C@@]3(C)[C@H]2C1=O,.,.,.,.,.
Clc1ccc(-n2ncc3c(NCC4CCCO4)ncnc32)cc1 (stereo not drawn),.,.,.,.,53
Cn1c(N)c(C(=O)COC(=O)CC2CC3CCC2C3)c(=O)n(C)c1=O (stereo not drawn),40.1,.,.,.,.
Cc1c(O)ccc(/C=N/Nc2nc(-c3cccnc3)nc3ccccc23)c1O,.,.,.,.,74
CCCc1cc(-c2ccc(O)c(OCC)c2)c(C#N)c(N)n1,.,.,.,.,.
Nc1ccc2nc3c(=O)n(C4CCCCC4)c(=O)[nH]c3nc2c1,88,.,91,159,.
C[C@H](O)[C@@H]1CN2CCc3c([nH]c4ccccc34)[C@@H]2C[C@@H]1N(C)C(=S)NCCc1ccccc1,77.6,/,/,/,66.2
C[C@H](CO)N1C[C@H](C)[C@@H](CN(C)Cc2ccncc2)Oc2c(NC(=O)Cc3ccccc3)cccc2C1=O,.,.,.,.,.
CC1Cc2cc(/C=C3/SC(=S)NC3=O)ccc2O1 (stereo not drawn),.,.,.,.,.
O=C(c1ccco1)N1CCN(C/C=C/c2ccccc2)CC1,.,.,.,.,.
CCOc1ccc(-c2[nH]ncc2Oc2ccccc2OCC)c(O)c1,.,.,.,.,49.4
CCNc1nc(NCC)nc(N(C)N)n1,.,.,.,.,.
O=C(CN1CCN(Cc2ccc3c(c2)OCO3)CC1)Nc1ccc2c(c1)OCO2,.,.,.,.,.
O=C(Nc1ccc(O)cc1)/C(=C\C=C\c1ccccc1)NC(=O)c1ccccc1,.,.,.,.,49.6
CCCN(CC(=O)Nc1ccccc1OC)C(=O)c1ccc2[nH]c3c(c2c1)CC(C)CC3 (stereo not drawn),.,.,.,.,51
O=C(NCCc1cccc(C(F)(F)F)c1)C1CCC(=O)N(Cc2ccc(Cl)cc2)C1 (stereo not drawn),.,.,.,.,.
COc1ccc(/C=N/NC(=O)c2ccoc2C)cc1COc1c(C)cccc1C,.,.,.,.,68
CCOc1ccc(NS(=O)(=O)c2ccc(C(=O)N(C)CC(=O)Nc3ccc(OC)cc3)cc2)cc1,.,.,.,.,.
Cc1ccc(C(=O)Nc2cccc(C(F)(F)F)c2)cc1Nc1cnccn1,.,.,.,.,.
CCN(CC(=O)Nc1ccc(NC(C)=O)cc1)C(=O)/C=C/c1ccccc1,.,.,.,.,.
CCC(C(=O)OCC(=O)C1(O)CCC2C3CCC4=CC(=O)CCC4(C)C3C(O)CC21C)C(C)C (stereo not drawn),.,/,/,/,61.9
Cc1ccc2nc3sc(C(=O)N4CCCc5ccccc54)c(N)c3cc2c1,.,.,.,.,.
SMILES,TAAR1 ag,OXTR potentiate,OXTR agonist,V1aR counter,TAAR1 antagonist
CCc1nc2ccc(C(=O)NCCOc3ccc(OC)cc3)cn2c1N(C)Cc1ccc(OC)cc1,.,/,/,/,.
Cc1ccc(C)c(NC(=S)NC23CN4CN(CN(C4)C2)C3)c1,.,.,.,.,.
O=C(Nc1cccc(Cl)c1)C1C2C=CC3(O2)C1C(=O)N(CCCN1CCCCC1)C3C(=O)NC1CCCCC1 (stereo not drawn),.,.,.,.,.
CC(C)(C)OC(=O)N1CCCC(C(=O)Nc2cccc(C(=O)N3CCCCC3)c2)C1 (stereo not drawn),.,/,/,/,.
COc1ccc(OC)c(-c2csc(NC(=O)Cc3ccc(OC)c(OC)c3)n2)c1,.,.,.,.,.
CCn1c(=O)c(C(=O)NNC(=O)c2ccccc2Cl)c(O)c2ccccc21,54.3,.,22.1,40.8,.
CCOC(=O)N1CCN(CC(=O)Nc2ccc([N+](=O)[O-])cc2C(=O)Nc2ccccc2F)CC1,.,.,.,.,56.3
CNc1nc(NCC2CCCCC2)c2sccc2n1,49.5,/,/,/,.
O=C(Nc1ccc(Cl)cc1)N[C@H]1CC[C@H](CCn2cc(-c3ccccc3F)nn2)O[C@@H]1CO,.,/,/,/,.
O=C(CN1CCOCC1)Nc1cccc(C(=O)Nc2cccc(C(F)(F)F)c2)c1,.,.,.,.,.
CC1CCCC(C)N1C(=O)COC(=O)Cn1cnc2c1c(=O)n(C)c(=O)n2C (stereo not drawn),.,.,.,.,.
Cc1cccc(C)c1-n1nnnc1C(c1ccccc1OC(F)(F)F)N1CCN(C/C=C/c2ccccc2)CC1 (stereo not drawn),.,/,/,/,.
C=CCN(c1ccccc1)S(=O)(=O)c1cccc(C(=O)NCC(c2ccccc2OC)N2CCCC2)c1 (stereo not drawn),.,.,.,.,.
CCC(C)NC(=O)c1cc(S(=O)(=O)N2CCCCC2)c[nH]1 (stereo not drawn),.,.,.,.,.
O=C(Nc1cccc(S(=O)(=O)NCc2ccco2)c1)c1cc(-c2ccccc2)nc2ccccc12,.,.,.,.,59
Cc1ccccc1C(=O)Nc1ccc(-c2nc3ccc(C(=O)c4ccccc4)cc3[nH]2)cc1,.,.,.,.,103
Cc1ccc(CN2CC(C(=O)NCC(=O)Nc3c(C)cccc3C)CC2=O)cc1 (stereo not drawn),.,.,.,.,.
C=CCn1c(CSCc2ccc(Cl)cc2)nnc1SCC(=O)NCc1ccccc1,.,.,.,.,.
CCn1c(C)nc2cc(C(=O)NNC(=O)Nc3ccc(Cl)c(Cl)c3)ccc21,41,.,.,.,.
C[C@@H]1CN([C@@H](C)CO)C(=O)CCCn2cc(nn2)CO[C@H]1CN(C)C(=O)c1ccncc1,.,/,/,/,.
Cc1ccc(S(=O)(=O)N2CCC(C(=O)NCCN3CCOCC3)CC2)cc1,.,/,/,/,.
O=C(Cn1cccc1C(=O)c1ccccc1)NCc1ccccc1Cl,.,.,.,.,.
O=C1c2ccccc2-c2onc3ccc(Oc4ccccc4)c1c23,43,.,.,.,67
O=[N+]([O-])c1cc2c(c(CSc3nnc(Nc4ccccc4)s3)c1)OCOC2,.,.,.,.,53
CCOC(=O)c1ccc(Nc2nc(-c3cccnc3)nc3ccccc23)cc1,.,.,.,.,56
O=C(Cc1cccc2ccccc12)NN=Cc1ccc2c(c1)CCC2,.,/,/,/,.
CCN(CC)c1ccc(S(=O)(=O)N2CCOCC2)cc1NC(=O)COC(=O)/C=C/c1ccc(C)o1,.,.,.,.,65

# Assay outcomes (PubChem BioAssay)
